Screens deposited in PubChem by several laboratories.
The sample as a whole holds a higher share of hits than the screen did.
Lmaj promast: reduces viability of Leishmania major promastigotes; AID 1063; 200,000 compounds, 9% hits; resazurin fluorescence viability; inhibition, % at 10 µM; in the data active means inhibition above about 50%;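 further: promastigotes grown with compound for 44 hours at 28 °C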
XBP1 UPR activ: activators of adaptive arm of unfolded protein response (XBP1). CHO-XBP1 luciferase reporter, IRE1-XBP1 UPR activation, luminescence; percent of tunicamycin response, DMSO as zero. activation, % at 20 µM. 330,000 compounds, 0.33% hits. AID 463104;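 active means versus positive control, 20 µM dose yields 30% or more activation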
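Material: CHO cell line with stable XBP1 luciferase reporter; schedule: 16-18 h cell attachment at 37 °C, then 6 h compound exposure; signal: glow luminescence from Steady-Glo reagent; medium: serum-containing F12 medium, 10% FBS; benchmarks: tunicamycin 10 µg/mL and vehicle-only wells; read-out: percent activation relative to tunicamycin reference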
T cruzi inh: T. cruzi replication inhibition; T. cruzi beta-gal in NIH3T3, luminescence, 90 h; inhibition, % (no concentration beside the values); 300,000 compounds, 1.4% hits;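 active means mean inhibition across valid replicates above about 55%, limit read from the data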;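 further: signal also drops with host cell toxicity which is not excluded here; higher percent means less beta-gal luminescence so fewer parasites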
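System – NIH/3T3 host cells with β-galactosidase reporter T. cruzi · Doses – single 50 nL compound addition per well in DMSO · Reagent – 5000 T. cruzi trypomastigotes/well · Medium – Low-serum DMEM with 2% FBS · Timing – ≥90 h infection period, 3 h prior cell attachment · Evaluation – parasite load inhibition, % · Technique – GalScreen luminescence, 60 min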
CHOP inhibitor: blocks CHOP induction under ER stress; CHO-K1 CHOP-promoter luciferase, tunicamycin-induced, 15-18 h; inhibition, % at 10 µM; 220,000 compounds, 3.8% hits; AID 2732;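 active means compounds that reduced the stress-induced luciferase reporter signal by more than about 70% of percent inhibition, limit read from the data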
CHOP UPR activ: apoptotic UPR (CHOP) activation; activation, % at 10 µM; CHO-CHOP luciferase reporter, luminescence; percent of tunicamycin response over DMSO baseline; 330,000 compounds, 0.34% hits;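 active means at 10 µM dose, activation of 40% or more, normalized to positive control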
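measured by = luciferase luminescence | assay system = CHO-CHOP cells, stable luciferase reporter of PERK-eIF2a-CHOP signalling | amount = 500 reporter cells seeded per well | timing = 6 h compound exposure at 37 °C after overnight seeding | controls = positive tunicamycin 10 µg/mL, negative DMSO alone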
Dynein cargo inh: blocks dynein driven cargo transport along microtubules; 220,000 compounds, 0.47% hits; 3617.4 mouse cells, GR-EGFP nuclear translocation imaging; test concentration mostly 20 µM; stimulated with dexamethasone, 1 µM; hits give low values; z-score, hits read low;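 active means plate z-score of nuclear minus cytoplasmic receptor signal below a set negative limit, without overly bright fluorescence or cell loss, cut at about -3.5 in these data, passing the limit was not always enough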;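 further: z-score of nuclear minus cytoplasmic ring GR-EGFP intensity difference per well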
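Medium: Induction medium lacking tetracycline, stripped serum | Probe or stimulus: 1.0 µM final dexamethasone stimulus | Schedule: 48 h induction, then 1 h compound, then 30 min agonist, 37 °C | Signal: Automated 10x imaging of fixed Hoechst-stained cells | Evaluation: Per-cell GR-EGFP intensity, nucleus versus surrounding cytoplasmic ring, well-averaged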
Large screens that a line does not name were inactive.

CC(C)(C)NC(=O)C(c1ccncc1)N(Cc1ccco1)C(=O)c1ccc(-c2ccccc2)[nH]1 (configuration not stated)	Lmaj promast 74
CCOC(=O)C1(Cc2ccccc2)CCN(Cc2ccc(C)s2)CC1	CHOP inhibitor 90
CCOc1ccc(S(=O)(=O)N2CCCCC2)cc1NC(=O)Cc1ccsc1	none (no result: Lmaj promast, T cruzi inh, CHOP inhibitor, Dynein cargo inh)
Cn1c(N)c(C(=O)COC(=O)COc2ccccc2C#N)c(=O)n(C)c1=O	none
COCCn1c(SCC(=O)NCc2ccco2)nnc1-c1c[nH]c2ccccc12	none
CC1=C(C#N)C(=O)N(C2CCS(=O)(=O)C2)C(=O)/C1=C\c1ccco1 (configuration not stated)	none (no result: Lmaj promast)
COc1cccc(/C=N/NC(=O)c2ccc(CN3c4cccc5cccc(c45)S3(=O)=O)cc2)c1	Lmaj promast 82
COc1ccccc1Oc1c(C)oc2c(CN3CCN(C)CC3)c(O)ccc2c1=O	none
C=CCNC(=O)COc1ccc(S(=O)(=O)Nc2ccc(OCC)cc2)cc1	Lmaj promast 60
COc1ccc(NS(=O)(=O)c2cc(NC(=O)c3cnccn3)ccc2N2CCCC2)cc1	Lmaj promast 93
CN(C)CC/C=C1/c2cc(F)ccc2CSc2ccc(F)cc21	Lmaj promast 99
Cc1[nH]n2c(=O)c3c(nc2c1-c1ccc(F)cc1)CCCC3	Lmaj promast 100, T cruzi inh 74
O=C(CSc1nnc(-c2cccs2)n1-c1ccccc1)NCc1ccc2c(c1)OCO2	Lmaj promast 57.5
O=C(CN(C(=O)CCC(=O)Nc1nccs1)c1ccc(F)c(Cl)c1)NCc1ccco1	Lmaj promast 90
FC(F)(F)c1cc(-c2cccs2)nc(-n2cc(Cl)cn2)n1	CHOP inhibitor 85
CCOc1ccc(CNC(=O)Cn2nc(C)c3c(C)n(-c4ccc(C)cc4)nc3c2=O)cc1	none (no result: Lmaj promast, CHOP inhibitor, Dynein cargo inh)
O=C(CSc1nnc(-c2cccs2)n1Cc1ccccc1)NCc1ccc2c(c1)OCO2	none
Cc1ccc(NC(=O)COc2ccccc2C(N)=O)cc1S(=O)(=O)N1CCCCCC1	none (no result: Lmaj promast, T cruzi inh, CHOP inhibitor, Dynein cargo inh)
CC(c1nc2ccccc2n1Cc1ccccc1)N1CCCCC1 (configuration not stated)	none (no result: Lmaj promast, CHOP inhibitor, Dynein cargo inh)
OC1(c2cccc(C(F)(F)F)c2)CCN(c2ccc(-c3ccccc3)nn2)CC1	CHOP inhibitor 85 (no result: T cruzi inh)
Cc1c(NC(=O)COc2c(F)c(F)c(F)c(F)c2F)c(=O)n(-c2ccccc2)n1C	none (no result: Lmaj promast, CHOP inhibitor, Dynein cargo inh)
O=C(O)CCCCCNC(=O)OCC1c2ccccc2-c2ccccc21	none (no result: Lmaj promast, CHOP inhibitor, Dynein cargo inh)
COc1ccc(-n2nc(C(=O)NCC(=O)NCCCN3CCOCC3)c3ccccc3c2=O)cc1	none (no result: Lmaj promast, CHOP inhibitor, Dynein cargo inh)
CCOC(=O)C1CCN(C(=O)CCn2c(=O)c3cccn3c3cccnc32)CC1	none (no result: Lmaj promast, CHOP inhibitor, Dynein cargo inh)
Cn1c2c(c(=O)n(C)c1=O)CN(CC1CCCO1)CN2 (configuration not stated)	CHOP inhibitor 73.0
Cc1noc(C)c1CSc1nc2sc3c(c2c(=O)n1C)CCCC3	CHOP inhibitor 76.0
COC(=O)C(CCSC)NC(=O)c1cn(-c2ccc(OC)cc2)c(=O)c2ccccc12 (configuration not stated)	none (no result: Lmaj promast, CHOP inhibitor, Dynein cargo inh)
NS(=O)(=O)c1ccc(CNC(=O)CCSCCC(=O)NCc2ccc(S(N)(=O)=O)cc2)cc1	none
CCOc1ccc(NS(=O)(=O)c2ccc3c(c2)CCN3C(=O)CCC(=O)O)cc1	none
CCOc1ccc2nc(NC(=O)C(NS(=O)(=O)c3cccc4nsnc34)C(C)C)sc2c1 (configuration not stated)	Lmaj promast 52
O=C(Nc1nc2ccccc2n1CCOc1ccc(Cl)cc1)c1ccco1	Lmaj promast 90, T cruzi inh 57
COc1ccc(-c2csc(Cc3nnc4n3CCCCC4)n2)cc1OC	Lmaj promast 60
Cc1ccc2nc(-c3ccncc3)cc(-c3ccccc3)c2c1	none
Cc1cc(C)cc(NC(=S)NC2CC3CCC(C2)N3Cc2ccco2)c1 (configuration not stated)	Lmaj promast 90
OC(COc1ccc(CNCCc2ccccc2F)cc1)CN1CCCCC1 (configuration not stated)	Lmaj promast 78.5
CCc1nc(CN(C)C(=O)C2CCC(=O)N(CCc3cccc(F)c3)C2)no1 (configuration not stated)	none (no result: Lmaj promast, CHOP inhibitor, Dynein cargo inh)
Oc1ccccc1Nc1nc(NCC2CCCO2)c2ccccc2n1 (configuration not stated)	Lmaj promast 82
Cc1ccc(CNC(=O)Cn2nnc(C(=O)Nc3cc(C)ccc3C)c2N)cc1	none (no result: Lmaj promast, CHOP inhibitor, Dynein cargo inh)
Cc1ccc(C)c(OCC(O)CNC2CCCC2)c1 (configuration not stated)	none (no result: Lmaj promast, CHOP inhibitor, Dynein cargo inh)
Cc1ccc2[nH]c(=O)c(CN(CCCN(C)C)C(=S)NCCc3ccccc3)cc2c1	Lmaj promast 76, T cruzi inh 84
CCOC(=O)C1(Cc2cccc(F)c2)CCN(C2CCOCC2)CC1	none
CCOC(=O)CSc1c(-c2ccccc2)c2cc(Cl)ccc2[nH]c1=O	CHOP inhibitor 91
CCC(CC)C(=O)N1c2ccc(F)cc2CCC1C (configuration not stated)	none
Cc1ccc(S(=O)(=O)N2CCN(CC(=O)NC3CCCc4ccccc43)CC2)cc1C (configuration not stated)	Lmaj promast 98
COC(=O)C1CCN(C(=O)COc2ccc(S(=O)(=O)N3CCOCC3)cc2Cl)CC1	none (no result: Lmaj promast, T cruzi inh, CHOP inhibitor, Dynein cargo inh)
COc1ccc(CN2CC(C(=O)NCCC(C)C)CC2=O)cc1 (configuration not stated)	Lmaj promast 100
COc1ccccc1OCC(=O)N/N=C/C=C/c1ccc([N+](=O)[O-])o1	Lmaj promast 100, T cruzi inh 58
CCc1ccccc1Oc1ccc(S(=O)(=O)N2CCN(C)CC2)cn1	none (no result: Lmaj promast, CHOP inhibitor, Dynein cargo inh)
CC(C)Cc1nc2oc3c(NCCCN4CCOCC4)ncnc3c2c2c1CCC2	Lmaj promast 58
Cc1cc(C)c(C(=O)COC(=O)c2cc([N+](=O)[O-])ccc2N2CCOCC2)cc1C	none (no result: Lmaj promast, CHOP inhibitor, Dynein cargo inh)
COc1ccc(C(=O)N2CCN(c3ncnc4c(-c5ccccc5)nsc34)CC2)cc1	none (no result: XBP1 UPR activ, CHOP UPR activ)
COc1ccc(NC(=S)N(CCN(C)C)C(C)c2ccco2)cc1Cl (configuration not stated)	Lmaj promast 67
COc1ccc(OC)c(NC(=O)CN(c2ccc(C(C)C)cc2)S(=O)(=O)c2c(C)noc2C)c1	Lmaj promast 52
CC(C)c1csc(CN2CCN(Cc3ccc(F)cc3)C(CCO)C2)n1 (configuration not stated)	Lmaj promast 81
COc1nc(OC)nc(N2CCCCCC2)n1	none
COc1ccc(CNCC(O)COCc2cccs2)cc1 (configuration not stated)	Lmaj promast 88
